The results in this text go back to ChEMBL document CHEMBL1287662, “Potent neuroprotective role of novel melatonin derivatives for management of central neuropathy induced by acrylamide in rats” (2010).

In experiment [1] the test system is Rattus norvegicus. Briefly: Neuroprotective activity in Sprague-Dawley rat assessed as protection against acrylamide-induced increase of malondialdehyde level at 50 mg/kg, ip administered 10 mins before acrylamide challenge for 3 days per week […] by spectrofluorometrically (reference value: 31%). Particulars: route intraperitoneal. The class given is functional.

Experiment [2] has as its system Rattus norvegicus. Briefly: Neuroprotective activity in Sprague-Dawley rat assessed as protection against acrylamide-induced decrease of glutathione peroxidase level at 50 mg/kg, ip administered 10 mins before acrylamide challenge for 3 days per week for 3 weeks by spectrofluorometrically (reference value: -43%). Also noted: scale not given: the % may be the effect or the level left. Particulars: route intraperitoneal.

The subject of experiment [3] is Rattus norvegicus. Briefly: Neuroprotective activity in Sprague-Dawley rat assessed as protection against acrylamide-induced decrease of glutathione level at 50 mg/kg, ip administered 10 mins before acrylamide challenge for 3 days per week […] by spectrofluorometrically (reference value: -27%). Particulars: route intraperitoneal. The arrangement: scale not given: the % may be the effect or the level left. Type of experiment: functional.

Experiment [4] has as its system Rattus norvegicus. Briefly: Neuroprotective activity in Sprague-Dawley rat assessed as protection against acrylamide-induced decrease in dopamine level at 50 mg/kg, ip administered 10 mins before acrylamide challenge for 3 days per week […] by spectrofluorometrically (reference value: -16%). Type of experiment: functional. The arrangement: scale not given: the % may be the effect or the level left. Conditions: route intraperitoneal.

Experiment [5] concerns Rattus norvegicus. Briefly: Neuroprotective activity in Sprague-Dawley rat assessed as protection against acrylamide-induced decrease in adrenaline level at 50 mg/kg, ip administered 10 mins before acrylamide challenge for 3 days per week […] by ELISA (reference value: -40%). Type of experiment: functional. Also noted: scale not given: the % may be the effect or the level left. Conditions: route intraperitoneal. (In general: In an ELISA, binding on a coated surface is turned into a signal by an enzyme label.)

The test system of experiment [6] is Rattus norvegicus. Briefly: Neuroprotective activity in Sprague-Dawley rat assessed as protection against acrylamide-induced decrease of creatine kinase level at 50 mg/kg, ip administered 10 mins before acrylamide challenge for 3 days per week for 3 weeks by spectrofluorometrically (reference value: -73%). Conditions: route intraperitoneal. The arrangement: scale not given: the % may be the effect or the level left.

The test system of experiment [7] is Rattus norvegicus. Briefly: Neuroprotective activity in Sprague-Dawley rat assessed as protection against acrylamide-induced decrease of superoxide dismutase level at 50 mg/kg, ip administered 10 mins before acrylamide challenge for 3 days per week for 3 weeks by spectrofluorometrically (reference value: -32%). Conditions: route intraperitoneal. Also noted: scale not given: the % may be the effect or the level left.

The subject of experiment [8] is Rattus norvegicus. Briefly: Neuroprotective activity in Sprague-Dawley rat assessed as protection against acrylamide-induced decrease in noradrenaline level at 50 mg/kg, ip administered 10 mins before acrylamide challenge for 3 days per week […] by ELISA (reference value: -21%). The class given is functional. Also noted: scale not given: the % may be the effect or the level left. Conditions: route intraperitoneal.

Experiment [9] concerns Rattus norvegicus. Briefly: Neuroprotective activity in Sprague-Dawley rat assessed as protection against acrylamide-induced increase of LDH level at 50 mg/kg, ip administered 10 mins before acrylamide challenge for 3 days per week for 3 weeks by spectrofluorometrically (reference value: 67%). Particulars: route intraperitoneal.
In experiment [10] the test system is Rattus norvegicus. Briefly: Neuroprotective activity in Sprague-Dawley rat assessed as protection against acrylamide-induced neuronal damage at 50 mg/kg, ip administered 10 mins before acrylamide challenge for 3 days per week for 2 weeks by histopathology analysis. The class given is functional, organism-based. The arrangement: dose 50 mg/kg. Particulars: in the assay text read “for 3 weeks” for “for 2 weeks”. An outline of the steps: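 Rats (n = 10 per group) given agent at 50 mg/kg i.p. in 2% Tween 10 min before ACR at 50 mg/kg i.p., 3 days/week for 3 weeks. Brain tissue examined by light photomicrography for neuronal morphology (dark neurons, chromatin clumping, vacuoles), compared with control and ACR-only rats.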

The source made the active and inactive calls. No cut-off for these calls is given here.

`COc1ccc2c(c1)c(CCNC(C)=O)c1sc(-c3c(C(C)=O)nn(-c4ccccc4)c3N)nn12`: the Activity is -19% in the experiment with Rattus norvegicus [1]; 5% in the experiment with Rattus norvegicus [2]; 27% in the experiment on Rattus norvegicus [3]; 10% in the experiment on Rattus norvegicus [4]; 60% with Rattus norvegicus [5]; 6% with Rattus norvegicus [6]. Further, the Activity is listed as 65% in the experiment with Rattus norvegicus [7], 14% in the experiment with Rattus norvegicus [8] and -45% in the experiment on Rattus norvegicus [9].
Regarding `COc1ccc2c(c1)c(CCNC(C)=O)cn2CN1CCOCC1`, the Activity in the experiment with Rattus norvegicus [1] is given as -21%; in the experiment with Rattus norvegicus [2], 11%; with Rattus norvegicus [3] it was 27%; with Rattus norvegicus [4], 19%; in the experiment with Rattus norvegicus [5], 65%; in the experiment on Rattus norvegicus [6], 30%. Moreover, the Activity is reported as 77% with Rattus norvegicus [7], 28% with Rattus norvegicus [8] and -55% in the experiment on Rattus norvegicus [9].
As to `COc1ccc2c(c1)c(CCNC(C)=O)c1sc(C3=C(c4ccccc4)CC(=N)C(C#N)=C3N)nn12`, the Activity in the experiment on Rattus norvegicus [1] is listed as -20%; in the experiment on Rattus norvegicus [2], 8%; in the experiment with Rattus norvegicus [3] it was 27%; in the experiment on Rattus norvegicus [4] it was 11%; in the experiment on Rattus norvegicus [5] it was 63%; with Rattus norvegicus [6], 18%. The Activity with Rattus norvegicus [7] is on record as 71%; with Rattus norvegicus [8], 28%; in the experiment with Rattus norvegicus [9], -47%.
Take `COc1ccc2[nH]cc(CCNC(C)=O)c2c1` [MELATONIN]: the Activity with Rattus norvegicus [1] is -22%; with Rattus norvegicus [2], 38%; in the experiment with Rattus norvegicus [3] it was 82%; in the experiment on Rattus norvegicus [4], 33%; in the experiment on Rattus norvegicus [5], 67%; in the experiment with Rattus norvegicus [6] it was 59%. In addition, the Activity with Rattus norvegicus [7] is reported as 135%; in the experiment with Rattus norvegicus [8] it was 32%; with Rattus norvegicus [9] it was -65%. The result in the experiment on Rattus norvegicus [10] was Active.
As to `COc1ccc2c(c1)c(CCNC(C)=O)cn2-c1c[nH]nc1-c1ccccc1`, the Activity in the experiment with Rattus norvegicus [1] is reported as -17%; with Rattus norvegicus [2], 3%; in the experiment with Rattus norvegicus [3], 9%; with Rattus norvegicus [4] it was 3%; in the experiment on Rattus norvegicus [5], 60%; in the experiment with Rattus norvegicus [6] it was 6%. Moreover, the Activity was 41% in the experiment with Rattus norvegicus [7], 11% with Rattus norvegicus [8] and -40% in the experiment on Rattus norvegicus [9].
